In the library only some 2% were active in any assay of this set; here they are far more common.
CHRM5 agonist – agonists of human muscarinic M5 receptor (CHRM5). P08912. 0.19% of 360,000 active. CHO-K1 hM5 cells, Fluo-8 calcium fluorescence; 0% DMSO wells, 100% maximal acetylcholine response. activation, % at 3 µM. AID 624037;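 active = activation above the run's mean over test compounds plus 3 SD, cut at about 23% in these data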;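 also: signal is peak over basal fluorescence ratio across the kinetic read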
CHRM5 PAM – potentiates acetylcholine response at human M5 receptor. P08912. CHO-K1 hM5, Fluo-8 calcium, ACh EC20 PAM; 0% = ACh EC20, 100% = ACh EC100. activation, % at 3 µM. 0.3% of 360,000 active;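 active = activation above the run cutoff, the mean activation of all test compounds plus 3 SD, cut at about 18% in these data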
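Replicates: One well per compound, no replicates | System: Human M5 receptor in CHO-K1 cells | Benchmarks: Low control EC20 acetylcholine (0%), high control EC100 acetylcholine (100%) | Probe or stimulus: Acetylcholine, EC20 level | Times: Fluo-8 loading 80 min at 37 °C plus 30 min room temperature | Signal: Intracellular calcium via Fluo-8 fluorescence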
M5 antag – blocks acetylcholine activation of human M5 receptor; AID 624040; CHO-hM5 cells, Fluo-8 calcium fluorescence, ACh EC80; inhibition, % at 3 µM; 0.59% of 360,000 active;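 active = inhibition above a per-plate cutoff, the mean of that plate's test compounds plus 3 SD, cut at about 27% in these data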;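 also: 0% = acetylcholine EC80 with DMSO and 100% = DMSO without agonist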
M1 ag – human M1 muscarinic receptor agonism | CHO-K1 hM1, Fluo-8 calcium fluorescence, agonist mode; 0% DMSO, 100% acetylcholine EC100 | activation, % at 3 µM | 0.33% of 360,000 active | AID 588814;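 active = activation above the run's mean compound activation plus 3 SD, cut at about 16% in these data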;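 also: peak over basal fluorescence ratio within a 140 s kinetic read after compound addition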
Target sequence (P11229 whole entry, looked up): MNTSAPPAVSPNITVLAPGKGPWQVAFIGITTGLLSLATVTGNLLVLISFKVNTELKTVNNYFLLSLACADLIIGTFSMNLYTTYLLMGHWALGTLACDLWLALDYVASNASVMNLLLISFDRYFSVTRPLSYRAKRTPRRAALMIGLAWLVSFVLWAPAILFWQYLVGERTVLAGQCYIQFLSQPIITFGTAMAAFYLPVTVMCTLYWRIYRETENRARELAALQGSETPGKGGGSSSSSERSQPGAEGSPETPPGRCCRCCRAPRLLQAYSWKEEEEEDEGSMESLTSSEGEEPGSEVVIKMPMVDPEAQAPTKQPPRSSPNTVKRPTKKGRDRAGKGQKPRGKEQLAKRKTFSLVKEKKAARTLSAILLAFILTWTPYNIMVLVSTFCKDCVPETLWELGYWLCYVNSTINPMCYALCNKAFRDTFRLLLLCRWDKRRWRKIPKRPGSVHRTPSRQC
M1 PAM – positive allosteric modulators of human M1 muscarinic receptor; 0.088% of 360,000 active; CHO-K1 hM1, Fluo-8 calcium fluorescence, ACh EC20; 0% = ACh EC20, 100% = maximal ACh; AID 588819; activation, % at 3 µM; in the data active = activation above about 19%, passing the limit was not always enough
M1 antag – antagonists of human M1 muscarinic receptor; P11229; CHO-K1 hM1, Fluo-8 calcium fluorescence, ACh EC80 antagonist; inhibition, % at 3 µM; 1.3% of 360,000 active;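 active = percent inhibition above its own plate's cutoff, namely the mean of that plate's compound wells plus 3 SD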;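 also: peak over basal fluorescence ratio during 140 s after agonist addition; 0% = ACh EC80 plus DMSO and 100% = DMSO alone without agonist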
An asterisk follows results filed as active; nt = not tested or not shown.

SMILES | CHRM5 agonist | CHRM5 PAM | M5 antag | M1 ag | M1 PAM | M1 antag
CCC1(c2ccccc2)NC(=O)N(CC(=O)Nc2ccccc2N2CCCCC2)C1=O (stereo not given) | 20 | -7 | 12 | 37* | 0 | 8
CCNC(=S)N1CCN(c2ccc([N+](=O)[O-])cc2)CC1 | 2 | -4 | -1 | 1 | 6 | -24
O=C(Nc1ccc(N2CCCC2)cc1)c1cc(Cl)ccc1Cl | 2 | -1 | 7 | -9 | -26 | 36*
COc1ccc(/C(O)=C2/C(=O)C(=O)N(CCCN3CCOCC3)C2c2ccc(OC)cc2)cc1 (stereo not given) | -5 | -11 | 32* | -4 | -7 | 6
N#Cc1ccc(-c2nc3ccc(Br)cc3c(=O)n2O)cc1 | -2 | -6 | 8 | 0 | 1 | -9
COC(=O)c1ccc(OCC(=O)c2ccccc2)cc1 | -5 | -7 | 0 | -3 | -8 | 12
CN1CCCC(CC2c3ccccc3Sc3ccccc32)C1 (stereo not given) | 2 | -19 | 99* | -3 | -25 | 99*
CC(C)(C)C(=O)NC(=S)NNC(=O)C(c1ccccc1)c1ccccc1 | 111* | -34 | 52* | 114* | -24 | 91*
C[C@H](CO)N1C[C@H](C)[C@@H](CN(C)C(=O)Nc2ccccc2)Oc2c(NS(=O)(=O)c3ccc(F)cc3)cccc2C1=O | 2 | 6 | -6 | -2 | 26* | -22
CCOC(=O)Cc1csc(NC(=O)c2ccc(NC(C)=O)cc2)n1 | -3 | -9 | 4 | -1 | 6 | -4
Cc1ccc(C(=O)N2CCN=C2SCc2ccc([N+](=O)[O-])cc2)cc1C | -15 | -9 | 6 | -8 | -22 | 36*
CCCN1C(=O)CC(Sc2ncccc2C(=O)O)C1=O (stereo not given) | -2 | -2 | 7 | -3 | 4 | -4
CC(=O)c1ccc(N2CCN(C(=O)/C=C/c3ccc(S(=O)(=O)NCc4ccco4)cc3)CC2)cc1 | -6 | -34 | 23 | -3 | -16 | 39*
CCOC(=O)/C=C1/SCC(=O)N1CC(=O)Nc1ccccc1OC(F)F | 1 | -1 | 19 | -4 | 6 | -8
C/C(=N/NC(=O)Nc1ccccc1)c1ccc(C)cc1 | -3 | -3 | 13 | -7 | 8 | -7
Clc1ccc2nc(C3CCCCC3)c(CC3CCCCC3)n2c1 | -2 | 5 | 5 | -6 | -11 | -16
O=C(CCCn1c(=O)c2cccn2c2cccnc21)N1CCN(c2ccccc2F)CC1 | -4 | 1 | 1 | -2 | -1 | -1
O=C(NCc1cccnc1)c1cccc(S(=O)(=O)N2CCCC2)c1 | -3 | -3 | 15 | -8 | 14 | -7
CC1(c2nc3ccccc3[nH]2)CCC(=O)N1Cc1ccc(F)cc1 (stereo not given) | 1 | -2 | 6 | -7 | 5 | -2
CCC[C@@H](CN1CCC[C@H]1CN1C(N)=NC[C@H]1C(C)C)N1C[C@@H]([C@H](C)CC)N(CCCC2CCCC2)C1=N | -2 | -3 | -1 | -10 | -14 | 5
CCOC(=O)c1cc(-c2ccccc2)sc1NC(=O)COC(=O)c1cccc(S(N)(=O)=O)c1 | -3 | -4 | -4 | -5 | 4 | -10
CNC(=O)OC1CC2CC1[C@H]1CCCCN1C2=O (stereo not given in full) | 3 | 1 | -2 | nt | nt | nt
CC(C)CC1NC(=O)c2cccnc2-n2c1nc1cc(F)ccc1c2=O (stereo not given) | -2 | -3 | 4 | -5 | 4 | -15
C[C@H]1CN([C@@H](C)CO)C(=O)CCCn2nncc2CO[C@@H]1CN(C)Cc1ccccc1C(F)(F)F | -1 | 5 | -21 | -10 | 3 | -7
CCOC(=O)C1CCCN(c2c(C(=O)c3ccccc3)cnc3ccccc23)C1 (stereo not given) | 9 | -18 | 21 | 38* | -23 | 30*
SMILES | CHRM5 agonist | CHRM5 PAM | M5 antag | M1 ag | M1 PAM | M1 antag
C#Cc1ccc(CN2CCC(Oc3ccc(C(=O)NCc4ccccn4)cc3)CC2)cc1 | -8 | -12 | 20 | -6 | -24 | 78*
O=C(Nc1ccc(OCC(F)(F)C(F)F)c(C(F)(F)F)c1)c1ccccc1 | -7 | -7 | 3 | -2 | -6 | -31
Cc1cccnc1C(NC(=O)C1CCN(Cc2ccc(Oc3ccccc3)cc2)CC1)c1ccccc1 (stereo not given) | -3 | -19 | 16 | -9 | -20 | 27*
CCCN1CCC(NC(=S)Nc2cccc(Cl)c2Cl)CC1 | -9 | -16 | 1 | 26* | 9 | -13
CCc1nc2c(OCc3ccccc3C)cccn2c1N(C)C(=O)c1ccco1 | -3 | 1 | -1 | -9 | 11 | -22
CCC(C)C(CO)NCCCn1cnc2c(OC)ncnc21 (stereo not given) | 1 | -2 | -3 | -1 | -15 | 21*
